Experimental data as given in ChEMBL document CHEMBL1149859, “Proteasome inhibition by peptide-semicarbazones” (Bioorg Med Chem, 2008).
Active and inactive are the calls of the source. No cut-off for these calls is given here.

How the values were obtained:
[1] = Inhibition of human 20S proteasome by fluorescence spectroscopy
Outline: (§1)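 20S proteasome (1.3 µg) activated in 25 mM Hepes pH 7.5, 0.5 mM EDTA, 0.033% SDS for 10 min at room temperature. Added to compound in DMSO with 75 µM Suc-LLVY-AMC. AMC release followed 20 min at 30 °C (ex 360, em 465 nm) as RFU/min. IC50 from eight concentrations, triplicates on one day.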

A549 = test: Inhibition of TNF-alpha-induced NF-kappaB transcriptional activation in human A549 cells by SEAP reporter gene assay; type: functional, cell-based
Outline: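 A549 cells stably transfected with a pNF-κB-SEAP reporter, seeded at 2 × 10^4/well and attached overnight. Preincubated 5 h with compound at 100, 30, 10, 3, 1, 0.3, 0.1 and 0 µM, then stimulated with 10 ng/ml TNF-α for 22 h. Supernatant SEAP read by chemiluminescence; viability checked in parallel with CellTiter-Blue.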

PBMC = test: Antiproliferative activity against human peripheral blood mononuclear cells after 48 hrs by ELISA; type: cell-based
Outline: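 Human PBMC isolated by density gradient, 100,000–200,000 cells/well in RPMI 1640 with 10% heat-inactivated FBS. Stimulated with 20 µg/ml PHA-L and exposed to compound at 0.4–50 µM for 48 h at 37 °C, 5% CO2. BrdU (10 µM) added for a further 4 h. Cells fixed and DNA denatured; incorporated BrdU detected with anti-BrdU-POD.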

[2] = Inhibition of peptidylglutamyl peptide hydrolyzing site of human 20S proteasome
Outline: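 Peptidylglutamyl-peptide hydrolysing activity of SDS-activated 20S proteasome (1.3 µg; 25 mM Hepes pH 7.5, 0.5 mM EDTA, 0.033% SDS, 10 min preincubation at room temperature). Substrate was 75 µM Z-LLE-βNA with compound in DMSO. Fluorescence followed 20 min at 30 °C as RFU/min. IC50 from eight concentrations, triplicates on one day.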

[3] = Inhibition of chymotrypsin-like site of human 20S proteasome; outline: as §1

IC50 [1] [nM] | EC50 (A549) [nM] | IC50 [2] [nM] | IC50 [3] [nM] | Compound | IC50 (PBMC) [nM] | Activity (A549)
1600 | 4900 |  |  | O=C1CN(/N=C/[C@H](Cc2ccccc2)NC(=O)[C@H](Cc2c[nH]c3ccccc23)NC(=O)[C@H](Cc2c[nH]c3ccccc23)NC(=O)OCc2ccncc2)C(=O)N1 |  | 
200 | 400 | 1200 | 200 | O=C1CN(/N=C/[C@H](Cc2ccccc2)NC(=O)[C@H](Cc2c[nH]c3ccccc23)NC(=O)[C@H](Cc2c[nH]c3ccccc23)NC(=O)OCc2ccccc2)C(=O)N1 | 700 | 
1100 | 3000 |  |  | O=C1CN(/N=C/[C@H](Cc2c[nH]c3ccccc23)NC(=O)[C@H](Cc2c[nH]c3ccccc23)NC(=O)[C@H](Cc2c[nH]c3ccccc23)NC(=O)OCc2ccccc2)C(=O)N1 |  | 
400 | 800 |  |  | O=C1CN(/N=C/[C@@H](Cc2ccccc2)NC(=O)[C@H](Cc2c[nH]c3ccccc23)NC(=O)[C@H](Cc2c[nH]c3ccccc23)NC(=O)OCc2ccccc2)C(=O)N1 |  | 

Second part, the molecule before the results:

Compound | IC50 [1] [nM] | EC50 (A549) [nM] | IC50 [2] [nM] | IC50 [3] [nM] | IC50 (PBMC) [nM] | Activity (A549)
O=C1CN(/N=C/[C@H](Cc2ccccc2)NC(=O)[C@H](Cc2c[nH]c3ccccc23)NC(=O)[C@H](Cc2c[nH]c3ccccc23)NC(=O)CCCCC2SCC3NC(=O)NC32)C(=O)N1 (stereo partly drawn) | 100 |  |  |  | 29000 | inactive
O=C1CN(/N=C/[C@H](Cc2ccccc2)NC(=O)[C@H](Cc2c[nH]c3ccccc23)NC(=O)[C@H](Cc2c[nH]c3ccccc23)NC(=O)CCc2ccc(O)cc2)C(=O)N1 | 100 | 8700 |  |  |  | 
NC(=O)N/N=C/[C@H](Cc1c[nH]c2ccccc12)NC(=O)[C@H](Cc1c[nH]c2ccccc12)NC(=O)[C@H](Cc1c[nH]c2ccccc12)NC(=O)OCc1ccccc1 | 100 | 1800 | 3700 | 100 | 1400 | 
NC(=O)N/N=C/[C@H](Cc1ccccc1)NC(=O)[C@H](Cc1c[nH]c2ccccc12)NC(=O)[C@H](Cc1c[nH]c2ccccc12)NC(=O)OCc1ccccc1 | 200 | 5800 |  |  |  | 
